Laboratory results: ChEMBL document CHEMBL1124521, “Effect of structural modifications in the C7-C11 region of the retinoid skeleton on biological activity in a series of aromatic retinoids” (1989)

Legend:
[1] = biological target: Cellular retinoic acid-binding protein 1 (Gallus gallus) (UniProt P40220); assay: Concentration of compound required to inhibit binding of 2.5 uM [3H]all-trans-retinoic acid by 50% in chick
In short: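 Chick embryo skin CRABP (12–13-day), with albumin removed on Affi-Gel Blue. Eluates (1 mg protein/0.4 mL) were incubated with saturable [³H]-all-trans-retinoic acid ± 1-, 5-, 10- or 25-fold molar excess of unlabeled retinoid. Free ligand was removed with dextran-coated charcoal, followed by filtration and counting of bound radioactivity. Nonspecific binding was defined with 25-fold excess of retinoic acid. ID50 from semilog plots.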

F9 [2] = assay: Ability to displace 3 uM retinoid and [3H]all-trans-retinoic acid in F9 embryonal carcinoma cells using F9 Plasminogen Activator releasing assay; format: functional; details: Mus musculus, F9, 4 days; read-out: ED50 (the source's name)
F9 [3] = assay: Ability to displace [3H]all-trans-retinoic acid from F9 embryonal carcinoma cells, was assessed in a F9 laminin release assay; format: functional; details: Mus musculus, F9, 96 h; read-out: ED50 (the source's name)
Oryctolagus cuniculus [4] = species on record: Oryctolagus cuniculus; assay: Percentage inhibition of cholesterol-3-sulfate activity in rabbit at 0.1 nM.; format: functional
In short: (§1)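 Rabbit tracheal epithelial cells in supplemented Ham's F12, given retinoid (0.1 or 10 nM) in Me₂SO from day 5 for 5 days. Cells were labeled 22 h with 25 μCi/mL Na₂³⁵SO₄, trypsinized, and extracted with CHCl₃/MeOH. Inhibition of ³⁵SO₄ incorporation into cholesterol 3-sulfate was measured relative to control.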

Oryctolagus cuniculus [5] = species on record: Oryctolagus cuniculus; assay: Percentage inhibition of cholesterol-3-sulfate activity rabbit at 10 nM.; format: functional; parameters: scale not given: the % may be the effect or the level left; in short: as §1
Oryctolagus cuniculus [6] = species on record: Oryctolagus cuniculus; assay: cross-linked envelope inhibition assay was performed at 10 nM compound concentration; format: functional; parameters: scale not given: the % may be the effect or the level left
In short: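 Rabbit tracheal epithelial cells exposed to 1 × 10⁻⁸ M retinoid from day 6 of culture. Cross-linked envelope formation was determined on day 12, in triplicate.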

[7] = Inhibitory dose against tracheal organ culture reversal of keratinization; format: functional; details: Cricetulus griseus, Trachea; read-out: ID50 (the source's name)
In short: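 Retinoid-deficient hamster tracheas in organ culture, scored for reversal of keratinization. At least six cultures per retinoid concentration; ID50 by polynomial interpolation.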

Oryctolagus cuniculus [8] = species on record: Oryctolagus cuniculus; assay: Percentage inhibition of Transglutaminase activity in rabbit at 10 nM.
In short: (§2)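 Rabbit tracheal epithelial cells on fibronectin/BSA/vitrogen-coated dishes in supplemented Ham's F12, treated with retinoid in Me₂SO from day 5 for 5 days. Cells were sonicated in PBS with 10 mM dithiothreitol, and transglutaminase activity was measured as [³H]putrescine incorporation into casein, in triplicate.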

[9] = biological target: Ornithine decarboxylase (Mus musculus) (UniProt P00860); assay: Inhibitory effect of compound on the induction of ornithine decarboxylase in CD-1 mouse.
[10] = (§3) Inhibition of binding of [3H]all-trans-retinoic acid to cellular retinoic acid binding protein at 3 uM compound concentration, in rat; parameters: scale not given: the % may be the effect or the level left
In short: (§4)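 CRABP partially purified from rat testis. Competition of 3 μM retinoid with [³H]-all-trans-retinoic acid, bound ligand separated by Sephadex G-25 gel filtration on 2-mL columns. Triplicate measurements.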

Oryctolagus cuniculus [11] = species on record: Oryctolagus cuniculus; assay: Percentage inhibition of Transglutaminase activity in rabbit at 0.1 nM.; parameters: scale not given: the % may be the effect or the level left; in short: as §2
[12] = as §3; format: functional; parameters: scale not given: the % may be the effect or the level left; in short: as §4
[13] = biological target: Cellular retinoic acid-binding protein 1 (Gallus gallus) (UniProt P40220)

Chain of Cellular retinoic acid-binding protein 1 (Gallus gallus) (P40220 whole entry): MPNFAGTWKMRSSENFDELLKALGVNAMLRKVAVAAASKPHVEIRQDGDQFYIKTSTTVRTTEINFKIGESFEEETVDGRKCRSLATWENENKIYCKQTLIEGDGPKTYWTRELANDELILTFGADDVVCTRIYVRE
Chain of Ornithine decarboxylase (Mus musculus) (P00860 whole entry, looked up): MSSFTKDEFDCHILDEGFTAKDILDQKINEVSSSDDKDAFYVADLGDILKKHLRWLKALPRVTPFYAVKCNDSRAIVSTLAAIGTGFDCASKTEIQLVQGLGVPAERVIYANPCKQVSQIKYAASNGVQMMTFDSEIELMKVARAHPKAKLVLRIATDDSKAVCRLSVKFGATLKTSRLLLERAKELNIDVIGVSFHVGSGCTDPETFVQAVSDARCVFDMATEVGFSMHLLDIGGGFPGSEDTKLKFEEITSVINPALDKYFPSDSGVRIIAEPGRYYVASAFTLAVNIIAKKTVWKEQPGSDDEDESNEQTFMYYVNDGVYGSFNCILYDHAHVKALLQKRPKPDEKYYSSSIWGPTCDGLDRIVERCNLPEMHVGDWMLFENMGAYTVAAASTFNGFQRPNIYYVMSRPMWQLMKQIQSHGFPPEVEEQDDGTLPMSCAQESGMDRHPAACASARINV

| Structure (SMILES) | ID50 [1] [nM] | IC50 [7] [nM] | Transglutaminase activity (% of control) (Oryctolagus cuniculus [8]) [%] | ID50 [9] [nM] | Control [10] [%] | Control (Oryctolagus cuniculus [11]) [%] | ID50 [13] [nM] | EC50 (F9 [2]) [nM] | EC50 (F9 [3]) [nM] | Cholesterol sulfate synthesis (% of control) (Oryctolagus cuniculus [4]) [%] | Control (Oryctolagus cuniculus [5]) [%] | Control (Oryctolagus cuniculus [6]) [%] | Control [12] [%] |
| --- | --- | --- | --- | --- | --- | --- | --- | --- | --- | --- | --- | --- | --- |
| CC1(C)CCC(C)(C)c2cc(-c3ccc4cc(C(=O)O)ccc4c3)ccc21 | 1600 | 0.003 | 9 | 2.2 | 91 |  |  | 1 | 31 | 15 | 2 | <1 |  |
| Cc1c(-c2ccc3c(c2)C(C)(C)CCC3(C)C)ccc2cc(C(=O)O)ccc12 | 15000 | 0.08 | 47 | 66 |  | 114 |  | 3 | > 5000 | 187 | 14 | 5 |  |
| Cc1cc2c(cc1-c1ccc3cc(C(=O)O)ccc3c1)C(C)(C)CCC2(C)C | 4800 | 0.02 | 11 | 0.4 |  | 37 |  | 0.5 | > 100 | 12 | 2 | <1 |  |
| CC1=C(/C=C/C(C)=C/C=C/C(C)=C/C(=O)O)C(C)(C)CCC1 [TRETINOIN] |  | 0.01 | 15 | 0.04 |  |  | 1000 | 0.1 | 1.5 | 100 | 5 | <1 | 91 |

More lines, main results first:

| ID50 [1] [nM] | IC50 [7] [nM] | Transglutaminase activity (% of control) (Oryctolagus cuniculus [8]) [%] | ID50 [9] [nM] | Control [10] [%] | Control (Oryctolagus cuniculus [11]) [%] | ID50 [13] [nM] | Structure (SMILES) | EC50 (F9 [2]) [nM] | EC50 (F9 [3]) [nM] | Cholesterol sulfate synthesis (% of control) (Oryctolagus cuniculus [4]) [%] | Control (Oryctolagus cuniculus [5]) [%] | Control (Oryctolagus cuniculus [6]) [%] | Control [12] [%] |
| --- | --- | --- | --- | --- | --- | --- | --- | --- | --- | --- | --- | --- | --- |
| 1000 | > 10 | 68 | 142 |  |  |  | C/C(=C(/C)c1ccc2c(c1)C(C)(C)CCC2(C)C)c1ccc(C(=O)O)cc1 | > 10 | > 100 | 73 | 33 | 100 |  |
| 800 | 0.01 | 14 | 0.07 |  | 12 |  | CC1(C)CCC(C)(C)c2cc3cc(-c4ccc(C(=O)O)cc4)ccc3cc21 | 0.3 | 0.2 | 13 | 2 | <1 |  |
| 800 | 0.002 | 1 | 0.03 | 100 |  |  | C/C(=C\c1ccc(C(=O)O)cc1)c1ccc2c(c1)C(C)(C)CCC2(C)C | 0.08 | 1.5 | 6 | 1 | <1 |  |
| 1000 | 0.007 | 5 | 0.03 | 27 | 10 |  | C/C(=C\c1ccc2c(c1)C(C)(C)CCC2(C)C)c1ccc(C(=O)O)cc1 | 0.7 | 1.5 | 2 | 1 | 0 |  |
| 4800 | > 0.1 | 23 | 3.2 |  | 130 |  | CC1(C)CCC(C)(C)c2cc(C3C[C@H]3c3ccc(C(=O)O)cc3)ccc21 (stereo not given in full) | 2 | 90 | 73 | 2 | <1 |  |
